Key:
[1] = target: T1, UDP-glucuronosyltransferase 1A3 (Homo sapiens, UniProt P35503); experiment: Drug metabolism in human liver microsomes assessed as UGT1A3-mediated unbound intrinsic glucuronidation clearance at 1 uM after 30 to 60 mins by LC-MS/MS analysis; type: ADME
T1 sequence (P35503 whole entry): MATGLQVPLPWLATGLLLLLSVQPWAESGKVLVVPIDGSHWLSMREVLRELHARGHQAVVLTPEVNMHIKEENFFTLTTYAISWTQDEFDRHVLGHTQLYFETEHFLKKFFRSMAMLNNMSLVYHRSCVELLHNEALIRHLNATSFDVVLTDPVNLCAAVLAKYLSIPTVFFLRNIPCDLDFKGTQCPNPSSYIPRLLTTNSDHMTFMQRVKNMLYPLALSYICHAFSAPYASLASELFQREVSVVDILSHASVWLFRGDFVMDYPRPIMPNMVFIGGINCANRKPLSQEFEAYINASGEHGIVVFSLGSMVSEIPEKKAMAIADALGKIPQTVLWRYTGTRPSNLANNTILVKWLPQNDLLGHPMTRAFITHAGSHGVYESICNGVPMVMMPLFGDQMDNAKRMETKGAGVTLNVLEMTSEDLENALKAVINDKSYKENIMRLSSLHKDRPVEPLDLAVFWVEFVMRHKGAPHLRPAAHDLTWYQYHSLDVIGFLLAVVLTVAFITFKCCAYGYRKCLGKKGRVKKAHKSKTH

[2] = Unbound intrinsic glucuronidation clearance in human intestinal microsomes at 1 uM after 30 to 60 mins by LC-MS/MS analysis in presence of UDP-glucuronosyltransferase and 1% bovine serum albumin; type: ADME, Intestine, Microsome
[3] = Fraction unbound in human intestinal microsomes at 1 uM after 30 to 60 mins by LC-MS/MS analysis; type: ADME, Intestine, Microsome
[4] = Glucuronidation clearance in human liver microsomes in presence of bovine serum albumin; type: ADME
[5] = Clearance in iv dosed human; type: ADME, organism-based; conditions: in vivo
Liver microsome [6] = experiment: Fraction metabolized glucuronidation in human liver microsomes in presence of UDP-glucuronosyltransferase and bovine serum albumin; type: ADME
[7] = Ratio of unbound intrinsic glucuronidation clearance in human intestinal microsomes in presence of 1% bovine serum albumin to unbound intrinsic glucuronidation clearance in human intestinal microsomes in absence of bovine serum albumin; type: ADME, Intestine, Microsome
Summary of the method: (§1)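 Unbound intrinsic glucuronidation clearance measured by parent-drug depletion in intestinal or kidney microsomes, once with 1% BSA and once without, under otherwise matched conditions (1 μM drug, pH 7.1 phosphate, 5 mM cofactor, 37°C). Each value was corrected for fu,inc. The ratio is the mean clearance with BSA over the mean without.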

Liver microsome [8] = experiment: Fraction metabolized glucuronidation in human liver microsomes in presence of UDP-glucuronosyltransferase; type: ADME
Liver microsome [9] = experiment: Fraction unbound in human liver microsomes at 1 uM after 30 to 60 mins by LC-MS/MS analysis in presence of 1% bovine serum albumin; type: ADME; conditions: microsomes, 1 µM
[10] = Fraction unbound in human liver microsomes at 1 uM after 30 to 60 mins by LC-MS/MS analysis; type: ADME
[11] = target: T1, UDP-glucuronosyltransferase 1A3; experiment: Drug metabolism in human kidney microsomes assessed as UGT1A3-mediated unbound intrinsic glucuronidation clearance at 1 uM after 30 to 60 mins by LC-MS/MS analysis in presence of 1% bovine serum albumin; type: ADME
[12] = Glucuronidation clearance in human liver microsomes; type: ADME
[13] = target: T1, UDP-glucuronosyltransferase 1A3; experiment: Ratio of UGT1A3-mediated unbound intrinsic glucuronidation clearance in human intestinal microsomes to UGT1A3-mediated unbound intrinsic glucuronidation clearance in human liver microsomes at 1 uM in presence of 1% bovine serum albumin; type: ADME
Summary of the method: (§2)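 Ratios of mean unbound CLint,UGT, each scaled per g tissue, between pooled liver, kidney and intestinal microsomes. Values come from 1 μM substrate-depletion assays in pH 7.1 phosphate at 37°C, run with or without BSA (1% for acids, 2% for bases/neutral drugs). Corrected for nonspecific binding. Kidney and liver n = 3; intestine n = 1; each in duplicate.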

[14] = target: T1, UDP-glucuronosyltransferase 1A3; experiment: Drug metabolism in human kidney microsomes assessed as UGT1A3-mediated unbound intrinsic glucuronidation clearance at 1 uM after 30 to 60 mins by LC-MS/MS analysis; type: ADME
Summary of the method: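 Pooled human kidney microsomes (8 donors), alamethicin-activated. […] Started with cofactor (5 mM in incubation) and run 30–60 min. Parent depletion measured by LC-MS/MS; single-exponential k; corrected by equilibrium-dialysis fu,inc. Duplicates, three occasions.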

[15] = target: T1, UDP-glucuronosyltransferase 1A3; experiment: Ratio of UGT1A3-mediated unbound intrinsic glucuronidation clearance in human kidney microsomes to UGT1A3-mediated unbound intrinsic glucuronidation clearance in human intestinal microsomes at 1 uM in presence of 1% bovine serum albumin; type: ADME; summary of the method: as §2
[16] = Unbound intrinsic glucuronidation clearance in human intestinal microsomes at 1 uM after 30 to 60 mins by LC-MS/MS analysis in presence of UDP-glucuronosyltransferase; type: ADME, Intestine, Microsome
Summary of the method: (§3)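 Alamethicin-activated pooled microsomes (HLM 150 donors; HKM 8; HIM 18). Drug at 1 μM final, preincubated 5 min at 37°C in 0.1 M phosphate pH 7.1 with 3.45 mM MgCl2, 1.15 mM EDTA, 115 μM saccharic acid lactone. Started with […] cofactor (5 mM final), 30–60 min. Cofactor-free controls. Parent depletion by LC-MS/MS, single-exponential k. Corrected by HLM-dialysis fu,inc. Duplicates; n=3 (HIM n=1).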

[17] = Fraction unbound in human plasma
[18] = target: T1, UDP-glucuronosyltransferase 1A3; experiment: Ratio of UGT1A3-mediated unbound intrinsic glucuronidation clearance in human kidney microsomes to UGT1A3-mediated unbound intrinsic glucuronidation clearance in human liver microsomes at 1 uM; type: ADME; summary of the method: as §2
Liver microsome [19] = experiment: Unbound intrinsic glucuronidation clearance in human liver microsomes at 1 uM after 30 to 60 mins by LC-MS/MS analysis in presence of UDP-glucuronosyltransferase; type: ADME; summary of the method: as §3
[20] = target: T1, UDP-glucuronosyltransferase 1A3; experiment: Drug metabolism in human intestinal microsomes assessed as UGT1A3-mediated unbound intrinsic glucuronidation clearance at 1 uM after 30 to 60 mins by LC-MS/MS analysis in presence of 1% bovine serum albumin; type: ADME, Intestine
Liver microsome [21] = experiment: Unbound intrinsic glucuronidation clearance in human liver microsomes at 1 uM after 30 to 60 mins by LC-MS/MS analysis in presence of UDP-glucuronosyltransferase and 1% bovine serum albumin; type: ADME
Liver microsome [22] = experiment: Ratio of unbound intrinsic glucuronidation clearance in human liver microsomes in presence of 1% bovine serum albumin to unbound intrinsic glucuronidation clearance in human liver microsomes in absence of bovine serum albumin; type: ADME
Summary of the method: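 Ratio of mean unbound CLint,UGT in pooled human liver microsomes with 1% BSA to that without BSA. Both come from 1 μM depletion assays at 37°C in pH 7.1 phosphate buffer, with parent drug measured by LC-MS/MS. BSA runs were quenched in double-volume ice-cold acetonitrile. Each condition was corrected by its own equilibrium-dialysis fu,inc. n = 3, duplicates.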

[23] = target: T1, UDP-glucuronosyltransferase 1A3; experiment: Ratio of UGT1A3-mediated unbound intrinsic glucuronidation clearance in human kidney microsomes to UGT1A3-mediated unbound intrinsic glucuronidation clearance in human intestinal microsomes at 1 uM; type: ADME; summary of the method: as §2
[24] = target: T1, UDP-glucuronosyltransferase 1A3; experiment: Ratio of UGT1A3-mediated unbound intrinsic glucuronidation clearance in human kidney microsomes to UGT1A3-mediated unbound intrinsic glucuronidation clearance in human liver microsomes at 1 uM in presence of 1% bovine serum albumin; type: ADME; summary of the method: as §2
[25] = target: T1, UDP-glucuronosyltransferase 1A3; experiment: Drug metabolism in human liver microsomes assessed as UGT1A3-mediated unbound intrinsic glucuronidation clearance at 1 uM after 30 to 60 mins by LC-MS/MS analysis in presence of 1% bovine serum albumin; type: ADME
[26] = Fraction unbound in human kidney microsomes at 1 uM after 30 to 60 mins by LC-MS/MS analysis; type: ADME
[27] = target: T1, UDP-glucuronosyltransferase 1A3; experiment: Drug metabolism in human intestinal microsomes assessed as UGT1A3-mediated unbound intrinsic glucuronidation clearance at 1 uM after 30 to 60 mins by LC-MS/MS analysis; type: ADME, Intestine
[28] = target: T1, UDP-glucuronosyltransferase 1A3; experiment: Ratio of UGT1A3-mediated unbound intrinsic glucuronidation clearance in human intestinal microsomes to UGT1A3-mediated unbound intrinsic glucuronidation clearance in human liver microsomes at 1 uM; type: ADME; summary of the method: as §2
[29] = Ratio of unbound intrinsic glucuronidation clearance in human kidney microsomes in presence of 1% bovine serum albumin to unbound intrinsic glucuronidation clearance in human kidney microsomes in absence of bovine serum albumin; type: ADME, microsome; summary of the method: as §1
[30] = Unbound intrinsic glucuronidation clearance in human kidney microsomes at 1 uM after 30 to 60 mins by LC-MS/MS analysis in presence of UDP-glucuronosyltransferase; type: ADME, microsome; summary of the method: as §3
[31] = Unbound intrinsic glucuronidation clearance in human kidney microsomes at 1 uM after 30 to 60 mins by LC-MS/MS analysis in presence of UDP-glucuronosyltransferase and 1% bovine serum albumin; type: ADME, microsome

CCCc1nc2c(C)cc(-c3nc4ccccc4n3C)cc2n1Cc1ccc(-c2ccccc2C(=O)O)cc1
CL free [1]: 3.08 mL/min/g | CL free [2]: 91.4 µL/min/mg | fraction unbound at 1 µM [3]: 0.48 | CLhep predicted [4]: 9.93 mL/min/kg | clearance [5]: 12.3 mL/min/kg | Drug metabolism (Liver microsome [6]): 1 | Ratio [7]: 1.6 | Drug metabolism (Liver microsome [8]): 1 | Fu (Liver microsome [9]): 0.07 | fraction unbound at 1 µM [10]: 0.65 | CL free [11]: 0.439 mL/min/g | CLhep predicted [12]: 9.93 mL/min/kg | Ratio [13]: 0.119 | CL free [14]: 0.124 mL/min/g | Ratio [15]: 0.233 | CL free [16]: 21.3 µL/min/mg | fraction unbound [17]: 0.005 | Ratio [18]: 0.04 | CL free (Liver microsome [19]): 76.9 µL/min/mg | CL free [20]: 1.88 mL/min/g | CL free (Liver microsome [21]): 395 µL/min/mg | Ratio (Liver microsome [22]): 1.6 | Ratio [23]: 0.284 | Ratio [24]: 0.028 | CL free [25]: 15.8 mL/min/g | fraction unbound at 1 µM [26]: 0.48 | CL free [27]: 0.438 mL/min/g | Ratio [28]: 0.142 | Ratio [29]: 1.6 | CL free [30]: 9.72 µL/min/mg | CL free [31]: 34.3 µL/min/mg

Reference: ChEMBL document CHEMBL3526056, “Characterization of in vitro glucuronidation clearance of a range of drugs in human kidney microsomes: comparison with liver and intestinal glucuronidation and impact of albumin” (Drug Metab Dispos, 2012)
